In ChEMBL document CHEMBL1156965, “Design, synthesis and antimalarial/anticancer evaluation of spermidine linked artemisinin conjugates designed to exploit polyamine transporters in Plasmodium falciparum and HL-60 cancer cell lines” (Bioorg Med Chem, 2010):

How the values were obtained:
[1] = system: Plasmodium falciparum; test: Antimalarial activity against chloroquine-sensitive Plasmodium falciparum 3D7 infected in human erythrocytes assessed as [3H]hypoxanthine incorporation after 24 hrs by liquid scintillation and luminescence counting; assay type: functional, organism-based
Outline: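 3D7 P. falciparum kept in human erythrocytes in RPMI-1640 with 25 mM HEPES, 32 mM NaHCO3, 10% human serum, under 3% O2/4% CO2/93% N2. Assay at 2% parasitemia, 0.5% haematocrit, triplicate, 37 °C. 0.5 µCi [3H]-hypoxanthine added after 24 h, then 24 h more (48 h total). Harvested and scintillation counted. IC50 by probit interpolation of log dose–response versus control wells.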

[2] = system: HL-60; test: Antitumor activity against human HL60 cells after 72 hrs by MTT assay; assay type: functional, cell-based; conditions: HL-60, 72 h
Outline: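 HL-60 cells in RPMI-1640 with 10% FBS and 1% L-glutamine, passages 5–15, viability >95%. 2.5 × 10^4 cells/well exposed to 0.01–100 µM for 72 h, DMSO final <0.5% v/v. MTT added for 4 h at 37 °C, then SDS/DMF lysis for 4 h. A570, reference 590 nm, as % of vehicle. Quadruplicate, ≥3 experiments. IC50 from individual curves.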

| SMILES | IC50 [1] [nM] | IC50 [2] [nM] |
| --- | --- | --- |
| C[C@H]1[C@@H](CCNCCCCNCCCN)O[C@@H]2O[C@@]3(C)CC[C@H]4[C@H](C)CC[C@@H]1[C@@]24OO3 | 259 | 17800 |
| C[C@H]1[C@@H](CCNCCCN(CCCCNC(=O)OC(C)(C)C)C(=O)OC(C)(C)C)O[C@@H]2O[C@@]3(C)CC[C@H]4[C@H](C)CC[C@@H]1[C@@]24OO3 | 0.76 | 16600 |
| C[C@H]1[C@@H](CCN(CCCCNC(=O)OC(C)(C)C)CCCNC(=O)OC(C)(C)C)O[C@@H]2O[C@@]3(C)CC[C@H]4[C@H](C)CC[C@@H]1[C@@]24OO3 | > 100 | > 100000 |
| C[C@H]1[C@@H](CCNCCCCN(CCCNC(=O)OC(C)(C)C)C(=O)OC(C)(C)C)O[C@@H]2O[C@@]3(C)CC[C@H]4[C@H](C)CC[C@@H]1[C@@]24OO3 | 0.21 | 11600 |
| C[C@H]1[C@@H](CC(=O)NCCCN(CCCCNC(=O)OC(C)(C)C)C(=O)OC(C)(C)C)O[C@@H]2O[C@@]3(C)CC[C@H]4[C@H](C)CC[C@@H]1[C@@]24OO3 | 4.3 | 31200 |
| C[C@H]1[C@@H](CC(=O)N(CCCCNC(=O)OC(C)(C)C)CCCNC(=O)OC(C)(C)C)O[C@@H]2O[C@@]3(C)CC[C@H]4[C@H](C)CC[C@@H]1[C@@]24OO3 | 4.8 | > 100000 |
| C[C@H]1[C@@H](CC(=O)NCCCCN(CCCNC(=O)OC(C)(C)C)C(=O)OC(C)(C)C)O[C@@H]2O[C@@]3(C)CC[C@H]4[C@H](C)CC[C@@H]1[C@@]24OO3 | 2.6 | 22000 |
| C[C@H]1[C@@H](CCNCCCNCCCCN)O[C@@H]2O[C@@]3(C)CC[C@H]4[C@H](C)CC[C@@H]1[C@@]24OO3 | 350 | 29200 |
| C[C@H]1[C@@H](CCN(CCCN)CCCCN)O[C@@H]2O[C@@]3(C)CC[C@H]4[C@H](C)CC[C@@H]1[C@@]24OO3 | 15.2 | > 100000 |
| C[C@H]1[C@@H](CC(=O)NCCCCNCCCN)O[C@@H]2O[C@@]3(C)CC[C@H]4[C@H](C)CC[C@@H]1[C@@]24OO3 | 727 | 35200 |
| C[C@H]1[C@@H](CC(=O)NCCCNCCCCN)O[C@@H]2O[C@@]3(C)CC[C@H]4[C@H](C)CC[C@@H]1[C@@]24OO3 | 81 | 47700 |
| C[C@H]1[C@@H](CC(=O)N(CCCN)CCCCN)O[C@@H]2O[C@@]3(C)CC[C@H]4[C@H](C)CC[C@@H]1[C@@]24OO3 | 108 | > 100000 |
| C[C@@H]1CC[C@H]2[C@@H](C)C(=O)O[C@@H]3O[C@@]4(C)CC[C@@H]1[C@]32OO4 [ARTEMISININ] | 9.2 | – |
